pIC50: −log10 of the molar value. Residues, ends and D or L forms follow the SMILES beside them.
Key:
Rattus norvegicus [1] = assay: Compound (CCK1 antagonist) was administered intraperitoneally for the effect of increase in plasma lipase activity induced by caerulein in rat
Rattus norvegicus [2] = assay: Compound (CCK1 antagonist) was administered orally for the effect of increase in plasma amylase activity induced by caerulein in rat.; assay type: functional
Summary of the method: (§1)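 Caerulein pancreatitis in fasted (24 h) male Wistar rats (190–210 g): four hourly sc injections of 10 µg/kg. Antagonist dosed orally (0.25 mL/100 g; 0.1 or 1 mg/kg) 60 min before the first caerulein injection. Plasma drawn 3 h after the final injection. Amylase and lipase activities read with commercial kits, in IU/mL. Comparisons by ANOVA plus Scheffé's test against caerulein.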

Rattus norvegicus [3] = assay: Compound (CCK1 antagonist) was administered intraperitoneally for the effect of increase in plasma amylase activity induced by caerulein in rat; assay type: functional
Summary of the method: (§2)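 Male Wistar rats (190–210 g), fasted 24 h, given four sc caerulein injections (10 µg/kg) at hourly intervals. Antagonist given ip (0.25 mL/100 g; 0.1 or 1 mg/kg) 30 min before the first caerulein dose. Blood taken 3 h after the last injection. Plasma amylase and lipase measured by commercial kits, in IU/mL. Statistics by ANOVA with Scheffé's test against caerulein alone.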

Rattus norvegicus [4] = assay: Compound (CCK1 antagonist) was administered orally for the effect of increase in plasma lipase activity induced by caerulein in rat; assay type: functional
Summary of the method: as §1

[5] = target: T1, Cholecystokinin receptor type A (Rattus norvegicus, UniProt P30551); assay: Binding affinity by competitive inhibition of the radioligand [3H]pCCK-8 at Cholecystokinin type A receptor from rat pancreas
T1 sequence (P30551 whole entry): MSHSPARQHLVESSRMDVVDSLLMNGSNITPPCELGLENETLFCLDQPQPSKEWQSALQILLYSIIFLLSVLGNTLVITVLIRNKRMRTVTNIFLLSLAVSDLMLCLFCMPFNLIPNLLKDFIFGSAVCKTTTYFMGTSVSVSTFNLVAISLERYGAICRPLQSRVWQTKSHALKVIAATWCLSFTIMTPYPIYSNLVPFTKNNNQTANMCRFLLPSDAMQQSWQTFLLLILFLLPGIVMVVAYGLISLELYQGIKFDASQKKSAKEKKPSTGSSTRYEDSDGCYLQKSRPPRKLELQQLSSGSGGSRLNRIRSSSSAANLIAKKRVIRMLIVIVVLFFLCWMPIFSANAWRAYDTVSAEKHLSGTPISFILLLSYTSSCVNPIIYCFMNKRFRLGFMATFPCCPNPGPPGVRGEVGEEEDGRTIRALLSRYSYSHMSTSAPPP
Summary of the method: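 Rat pancreas homogenized in Pipes HCl pH 6.5 with 30 mM MgCl2, centrifuged twice at 50000g, 4 °C. Membranes (0.2 mg protein/tube) incubated with 0.5 nM [3H]pCCK-8 plus bacitracin and soybean trypsin inhibitor (0.2 mg/mL each) for 120 min at 25 °C. Ki from displacement curves by Cheng–Prusoff. Seven concentrations in triplicate, at least three experiments.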

[6] = target: T2, Gastrin/cholecystokinin type B receptor (Rattus norvegicus, UniProt P30553); assay: Binding affinity by competitive inhibition of the radioligand [3H]pCCK-8 at Cholecystokinin type B receptor from rat cerebral cortex membrane; assay type: tissue-based
T2 sequence (P30553 whole entry): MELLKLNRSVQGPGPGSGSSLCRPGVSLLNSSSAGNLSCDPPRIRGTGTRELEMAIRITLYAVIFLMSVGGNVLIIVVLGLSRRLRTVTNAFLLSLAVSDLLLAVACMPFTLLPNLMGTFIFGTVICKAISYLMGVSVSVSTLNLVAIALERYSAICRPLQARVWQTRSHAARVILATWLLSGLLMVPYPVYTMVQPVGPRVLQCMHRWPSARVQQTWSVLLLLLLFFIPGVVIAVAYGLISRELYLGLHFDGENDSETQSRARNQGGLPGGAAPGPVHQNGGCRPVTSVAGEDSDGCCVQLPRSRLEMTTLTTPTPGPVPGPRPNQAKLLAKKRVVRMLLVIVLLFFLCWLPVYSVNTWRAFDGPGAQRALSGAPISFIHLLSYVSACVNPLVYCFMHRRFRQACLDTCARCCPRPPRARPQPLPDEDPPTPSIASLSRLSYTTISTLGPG

Rattus norvegicus [7] = assay: Compound (CCK1 antagonist) was administered intraperitoneally for the effect of increase in plasma amylase activity induced by caerulein in rat at the dose of 1 mg/kg; assay type: functional; conditions: route intraperitoneal
Summary of the method: as §2

Rattus norvegicus [8] = assay: Compound (CCK1 antagonist) was administered orally for the effect of increase in plasma amylase activity induced by caerulein in rat at the dose of 1 mg/kg; assay type: functional; conditions: route oral
Summary of the method: as §1

Rattus norvegicus [9] = assay: Compound (CCK1 antagonist) was administered orally for the effect of increase in plasma lipase activity induced by caerulein in rat at the dose of 1 mg/kg; assay type: functional; conditions: route oral
Summary of the method: as §1

Rattus norvegicus [10] = assay: Compound (CCK1 antagonist) was administered intraperitoneally for the effect of increase in plasma amylase activity induced by caerulein in rat at the dose of 0.1 mg/kg; assay type: functional; conditions: route intraperitoneal
Summary of the method: as §2

Rattus norvegicus [11] = assay: Compound (CCK1 antagonist) was administered orally for the effect of increase in plasma lipase activity induced by caerulein in rat at the dose of 0.1 mg/kg; assay type: functional; conditions: route oral
Summary of the method: as §1

Rattus norvegicus [12] = assay: Compound (CCK1 antagonist) was administered orally for the effect of increase in plasma amylase activity induced by caerulein in rat at the dose of 0.1 mg/kg; assay type: functional; conditions: route oral
Summary of the method: as §1

Rattus norvegicus [13] = assay: Compound (CCK1 antagonist) was administered intraperitoneally for the effect of increase in plasma lipase activity induced by caerulein in rat at the dose of 0.1 mg/kg; assay type: functional; conditions: route intraperitoneal
Summary of the method: as §2

Rattus norvegicus [14] = assay: Compound (CCK1 antagonist) was administered intraperitoneally for the effect of increase in plasma lipase activity induced by caerulein in rat at the dose of 1 mg/kg; assay type: functional; conditions: route intraperitoneal
Summary of the method: as §2

| Compound | pIC50 [5] | pIC50 [6] | also measured |
| --- | --- | --- | --- |
| CSCC[C@H](NC(=O)[C@H](Cc1c[nH]c2ccccc12)NC(=O)CNC(=O)[C@@H](NC(=O)[C@H](Cc1ccc(OS(=O)(=O)O)cc1)NC(=O)[C@H](CC(=O)O)NC(=O)[C@H](CCC(N)=O)NC(=O)[C@@H]1CCC(=O)N1)[C@@H](C)O)C(=O)N[C@@H](CC(=O)O)C(=O)N[C@@H](Cc1ccccc1)C(N)=O [CAERULIN] (HELM PEPTIDE1{[Glp].Q.D.[O=C([C@H](Cc1ccc(OS(=O)(=O)O)cc1)N[*:1])[*:2]].T.G.W.M.D.F.[am]}$$$$V2.0) | – | – | Increase in plasma lipase (Rattus norvegicus [1]): 3100 IU ml-1; Increase in plasma amylase (Rattus norvegicus [2]): 39293 IU ml-1; Increase in plasma amylase (Rattus norvegicus [3]): 52101 IU ml-1; Increase in plasma lipase (Rattus norvegicus [4]): 2801 IU ml-1 |
| CN1C(=O)[C@@H](NC(=O)c2cc3ccccc3[nH]2)N=C(c2ccccc2)c2ccccc21 [DEVAZEPIDE] | – | – | Increase in plasma amylase (Rattus norvegicus [7]): 3650 IU ml-1; Increase in plasma amylase (Rattus norvegicus [8]): 4578 IU ml-1; Increase in plasma lipase (Rattus norvegicus [9]): 57 IU ml-1; Increase in plasma amylase (Rattus norvegicus [10]): 8793 IU ml-1; Increase in plasma lipase (Rattus norvegicus [11]): 871 IU ml-1; Increase in plasma amylase (Rattus norvegicus [12]): 7733 IU ml-1; Increase in plasma lipase (Rattus norvegicus [13]): 125 IU ml-1; Increase in plasma lipase (Rattus norvegicus [14]): 26 IU ml-1 |
| CC(C)(C)OC(=O)N[C@@H](Cc1c[nH]c2ccccc12)[C@@H](C#N)N[C@@H]1CCCN2C(=O)N(Cc3ccccc3)C(=O)CC12 (single isomer, unassigned) | 7.49 | < 5.00 | – |
| CC(C)(C)OC(=O)N[C@@H](Cc1c[nH]c2ccccc12)C(=O)N[C@@H]1CCCN2C(=O)N(Cc3ccccc3)C(=O)CC12 (single isomer, unassigned) [IQM-95333] | 8.80 | < 5.00 | Increase in plasma amylase (Rattus norvegicus [7]): 2721 IU ml-1; Increase in plasma amylase (Rattus norvegicus [8]): 31205 IU ml-1; Increase in plasma lipase (Rattus norvegicus [9]): 1948 IU ml-1; Increase in plasma amylase (Rattus norvegicus [10]): 35985 IU ml-1; Increase in plasma lipase (Rattus norvegicus [11]): 2837 IU ml-1; Increase in plasma amylase (Rattus norvegicus [12]): 37753 IU ml-1; Increase in plasma lipase (Rattus norvegicus [13]): 1943 IU ml-1; Increase in plasma lipase (Rattus norvegicus [14]): 112 IU ml-1 |
| CC(C)(C)OC(=O)N[C@@H](Cc1c[nH]c2ccccc12)[C@H](C#N)N[C@@H]1CCCN2C(=O)N(Cc3ccccc3)C(=O)CC12 (single isomer, unassigned) | 8.11 | < 5.00 | – |
| CC(C)(C)OC(=O)N[C@@H](Cc1c[nH]c2ccccc12)C(=O)N[C@H]1CCCN2C(=O)N(Cc3ccccc3)C(=O)C[C@@H]12 | 7.64 | 5.21 | – |
| N#C[C@@H](N[C@@H]1CCCN2C(=O)N(Cc3ccccc3)C(=O)C[C@H]12)[C@H](Cc1c[nH]c2ccccc12)NC(=O)OCc1ccccc1 | < 6.00 | < 5.00 | – |
| O=C(Cc1c[nH]c2ccccc12)N[C@H]1CCCN2C(=O)N(Cc3ccccc3)C(=O)C[C@@H]12.O=C(N[C@@H]1CCCN2C(=O)N(Cc3ccccc3)C(=O)C[C@H]12)c1c[nH]c2ccccc12 | < 6.00 | < 5.00 | – |
| CC(C)(C)OC(=O)N1Cc2[nH]c3ccccc3c2CC1C(=O)N[C@@H]1CCCN2C(=O)N(Cc3ccccc3)C(=O)C[C@H]12 (some centres undefined) | – | < 5.00 | – |
| CC(C)(C)OC(=O)N[C@@](C)(Cc1c[nH]c2ccccc12)C(=O)N[C@@H]1CCCN2C(=O)N(Cc3ccccc3)C(=O)C[C@@H]12.CC(C)(C)OC(=O)N[C@@](C)(Cc1c[nH]c2ccccc12)C(=O)N[C@H]1CCCN2C(=O)N(Cc3ccccc3)C(=O)C[C@H]12 (single isomer, unassigned) | 7.37 | < 5.00 | – |

The next lines start with results.

| pIC50 [5] | pIC50 [6] | Compound | also measured |
| --- | --- | --- | --- |
| 6.47 | 5.46 | O=C(N[C@@H](Cc1c[nH]c2ccccc12)C(=O)N[C@H]1CCCN2C(=O)N(Cc3ccccc3)C(=O)CC12)OC1C2CC3CC(C2)CC1C3 (single isomer, unassigned) | – |
| 7.18 | < 5.00 | CC(C)(C)OC(=O)N[C@@H](Cc1ccccc1)C(=O)N[C@@H]1CCCN2C(=O)N(Cc3ccccc3)C(=O)C[C@H]12 | – |
| < 6.00 | < 5.00 | N[C@@H](Cc1c[nH]c2ccccc12)C(=O)N[C@H]1CCCN2C(=O)N(Cc3ccccc3)C(=O)C[C@@H]12 | – |
| < 6.00 | < 5.00 | O=C(N[C@@H]1CCCN2C(=O)N(Cc3ccccc3)C(=O)C[C@@H]12)c1cc2ccccc2[nH]1.O=C(N[C@H]1CCCN2C(=O)N(Cc3ccccc3)C(=O)C[C@H]12)c1cc2ccccc2[nH]1 | – |
| < 6.00 | < 5.00 | CC(C)(C)OC(=O)N1Cc2[nH]c3ccccc3c2CC1C(=O)N[C@H]1CCCN2C(=O)N(Cc3ccccc3)C(=O)C[C@@H]12 (some centres undefined) | – |
| 6.31 | 5.36 | O=C(N[C@H]1CCCN2C(=O)N(Cc3ccccc3)C(=O)C[C@@H]12)[C@H](Cc1c[nH]c2ccccc12)NC(=O)C12CC3CC(CC(C3)C1)C2 | – |
| < 6.00 | < 5.00 | N#C[C@H](N[C@@H]1CCCN2C(=O)N(Cc3ccccc3)C(=O)C[C@H]12)[C@H](Cc1c[nH]c2ccccc12)NC(=O)OCc1ccccc1 | – |
| < 6.00 | < 5.00 | CC(C)(C)OC(=O)N[C@H](CN[C@@H]1CCCN2C(=O)N(Cc3ccccc3)C(=O)C[C@H]12)Cc1c[nH]c2ccccc12 | – |
| < 6.00 | < 5.00 | N[C@@H](Cc1c[nH]c2ccccc12)C(=O)N[C@@H]1CCCN2C(=O)N(Cc3ccccc3)C(=O)C[C@H]12 | – |
| 9.04 | < 5.00 | CC(C)(C)NC(=O)N[C@@H](Cc1c[nH]c2ccccc12)C(=O)N[C@@H]1CCCN2C(=O)N(Cc3ccccc3)C(=O)CC12 (single isomer, unassigned) | Increase in plasma amylase (Rattus norvegicus [7]): 5326 IU ml-1; Increase in plasma amylase (Rattus norvegicus [8]): 19967 IU ml-1; Increase in plasma lipase (Rattus norvegicus [9]): 1062 IU ml-1; Increase in plasma amylase (Rattus norvegicus [10]): 27103 IU ml-1; Increase in plasma lipase (Rattus norvegicus [11]): 2200 IU ml-1; Increase in plasma amylase (Rattus norvegicus [12]): 28939 IU ml-1; Increase in plasma lipase (Rattus norvegicus [13]): 1667 IU ml-1; Increase in plasma lipase (Rattus norvegicus [14]): 36 IU ml-1 |
| 8.35 | < 5.00 | CC(C)(C)CC(=O)N[C@@H](Cc1c[nH]c2ccccc12)C(=O)N[C@@H]1CCCN2C(=O)N(Cc3ccccc3)C(=O)CC12 (single isomer, unassigned) | Increase in plasma amylase (Rattus norvegicus [7]): 28015 IU ml-1; Increase in plasma amylase (Rattus norvegicus [8]): 46591 IU ml-1; Increase in plasma lipase (Rattus norvegicus [9]): 3375 IU ml-1; Increase in plasma amylase (Rattus norvegicus [10]): 61102 IU ml-1; Increase in plasma lipase (Rattus norvegicus [11]): 3089 IU ml-1; Increase in plasma amylase (Rattus norvegicus [12]): 51420 IU ml-1; Increase in plasma lipase (Rattus norvegicus [13]): 2956 IU ml-1; Increase in plasma lipase (Rattus norvegicus [14]): 1140 IU ml-1 |
| – | < 5.00 | CC(C)(C)OC(=O)N[C@](C)(Cc1c[nH]c2ccccc12)C(=O)N[C@@H]1CCCN2C(=O)N(Cc3ccccc3)C(=O)C[C@@H]12.CC(C)(C)OC(=O)N[C@](C)(Cc1c[nH]c2ccccc12)C(=O)N[C@H]1CCCN2C(=O)N(Cc3ccccc3)C(=O)C[C@H]12 | – |

From ChEMBL document CHEMBL1132468, “5-(Tryptophyl)amino-1,3-dioxoperhydropyrido[1,2-c]pyrimidine-based potent and selective CCK(1) receptor antagonists: structural modifications at the tryptophan domain” (J Med Chem, 1999)
